Measured values as given in ChEMBL document CHEMBL3259611, “Suppression of inflammatory responses by handelin, a guaianolide dimer from Chrysanthemum boreale, via downregulation of NF-κB signaling and pro-inflammatory cytokine production” (J Nat Prod, 2014).
Activity calls are given as the source filed them. No cut-off for these calls is given here.

Key:
RAW264.7 = experiment: Antiinflammatory activity in mouse RAW264.7 cells assessed as inhibition LPS-induced IL-1beta mRNA expression at 20 uM after 4 hrs by RT-PCR analysis relative to control; format: functional
Procedure, shortened: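 RAW 264.7 cells stimulated with LPS (1 μg/mL) with or without compound for 4 h. Total RNA was isolated and cytokine mRNA was analysed by RT-PCR: 94 °C 4 min, then 25−30 cycles of 94/55/72 °C for 30 s each, then 72 °C 5 min. Products were run on 2% agarose and stained with SYBR-Safe. Triplicate, representative of three experiments.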

[1] = target: Transcription factor p65 (Mus musculus) (UniProt Q04207); experiment: Inhibition of LPS-induced NF-kappaB p65 binding to DNA in mouse RAW264.7 cells at 10 to 40 uM after 1.5 hrs by spectrophotometry in presence of mutant oligonucleotide; format: cell-based
Transcription factor p65 (Mus musculus), sequence (Q04207 whole entry): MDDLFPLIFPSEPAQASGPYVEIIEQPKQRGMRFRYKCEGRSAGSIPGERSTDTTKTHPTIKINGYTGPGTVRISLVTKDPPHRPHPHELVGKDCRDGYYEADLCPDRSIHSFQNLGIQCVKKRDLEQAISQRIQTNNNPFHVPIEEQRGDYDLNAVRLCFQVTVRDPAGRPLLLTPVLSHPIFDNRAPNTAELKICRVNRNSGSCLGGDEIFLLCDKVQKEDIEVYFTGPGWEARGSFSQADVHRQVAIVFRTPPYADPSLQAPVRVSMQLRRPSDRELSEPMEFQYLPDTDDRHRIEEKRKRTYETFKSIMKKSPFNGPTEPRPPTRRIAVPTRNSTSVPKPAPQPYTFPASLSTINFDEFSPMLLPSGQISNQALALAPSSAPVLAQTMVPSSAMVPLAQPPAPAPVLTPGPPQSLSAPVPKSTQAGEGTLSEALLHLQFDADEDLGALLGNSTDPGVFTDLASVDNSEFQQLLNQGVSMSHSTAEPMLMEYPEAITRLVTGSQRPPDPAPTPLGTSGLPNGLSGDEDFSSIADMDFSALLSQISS

[2] = target: T1, Nuclear factor NF-kappa-B p105 subunit (Mus musculus) (UniProt P25799); experiment: Inhibition of LPS-induced NFkappaB P50 protein nuclear translocation in mouse RAW264.7 cells at 40 uM after 30 mins by Western blotting analysis relative to control; format: cell-based
T1 sequence (whole entry): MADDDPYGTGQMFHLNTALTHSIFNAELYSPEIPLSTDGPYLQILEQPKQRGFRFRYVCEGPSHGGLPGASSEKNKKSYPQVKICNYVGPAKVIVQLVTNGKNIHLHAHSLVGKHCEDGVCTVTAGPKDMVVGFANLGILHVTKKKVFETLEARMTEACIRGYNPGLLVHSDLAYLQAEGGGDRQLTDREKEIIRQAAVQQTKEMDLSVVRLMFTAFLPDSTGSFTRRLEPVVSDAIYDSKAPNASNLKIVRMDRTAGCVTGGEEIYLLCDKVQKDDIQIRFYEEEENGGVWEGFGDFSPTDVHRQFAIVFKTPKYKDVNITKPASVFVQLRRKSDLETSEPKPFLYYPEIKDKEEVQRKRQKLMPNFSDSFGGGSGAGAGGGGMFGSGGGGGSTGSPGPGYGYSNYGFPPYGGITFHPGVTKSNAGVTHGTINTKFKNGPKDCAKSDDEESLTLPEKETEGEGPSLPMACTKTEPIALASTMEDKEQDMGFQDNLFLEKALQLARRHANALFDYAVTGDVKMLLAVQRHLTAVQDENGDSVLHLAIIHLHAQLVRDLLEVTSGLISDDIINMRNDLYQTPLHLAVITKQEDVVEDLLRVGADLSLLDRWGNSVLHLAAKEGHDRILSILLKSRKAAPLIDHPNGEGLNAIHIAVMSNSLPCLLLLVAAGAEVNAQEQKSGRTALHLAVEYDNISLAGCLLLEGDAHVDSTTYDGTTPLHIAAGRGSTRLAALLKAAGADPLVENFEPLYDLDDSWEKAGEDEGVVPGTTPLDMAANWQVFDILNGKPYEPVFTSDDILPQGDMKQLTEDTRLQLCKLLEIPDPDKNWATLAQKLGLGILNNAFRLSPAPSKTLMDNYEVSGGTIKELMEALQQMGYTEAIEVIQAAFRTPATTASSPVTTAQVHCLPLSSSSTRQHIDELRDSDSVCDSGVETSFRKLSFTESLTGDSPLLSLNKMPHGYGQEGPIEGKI
Procedure, shortened: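 Macrophages were exposed to compound for 30 min before LPS stimulation, with proteins extracted 30 min later. Nuclear extracts were prepared in Tris/KCl/NP-40 lysis buffer, then 420 mM NaCl buffer, and the cytosolic fraction was kept for IκB-α. Western blot on PVDF with ECL detection. Tests in triplicate; representative of three separate experiments.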

**Q.** Which “fold change (FC)” value (RAW264.7) does the source give for `C=C1C(=O)O[C@@H]2[C@@H]3[C@@]4(C=C[C@@]3(C)[C@]3(C4)C(=O)O[C@@H]4[C@H]5C(C)=CC[C@H]5[C@](C)(O)C[C@H](OC(C)=O)[C@H]43)[C@](C)(O)CC[C@@H]12` here?
**A.** 0.79

**Q.** And the inhibition [1]?
**A.** Active

**Q.** And the fold change (FC) [2]?
**A.** 0.16
